# FAK inh: FAK (human) kinase inhibition. Q05397. biochemical FAK kinase activity assay. inhibition, %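 (tested at 7 µM)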. 97,000 compounds, 0.84% hits;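 also: 0% = DMSO and 100% = reference compound high control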
# IL1B NFkB inh: blocks IL-1B driven NFkB nuclear translocation in HUVEC cells; HUVEC IL-1B NFkB p65 nuclear translocation imaging; inhibition, % at 2 µM; 94,000 compounds, 0.43% hits; AID 796;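 active = inhibition above about 30% together with a positive call from visual inspection of the well image, limit read from the data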;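 also: nuclear over cytoplasmic p65 intensity ratio measured by imaging; 0% = IL-1B stimulated DMSO wells and 100% = unstimulated DMSO wells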
# NFkB transloc pot: enhances IL-1B driven NFkB nuclear translocation. HUVEC IL-1B NFkB p65 nuclear translocation imaging. activation, % at 2 µM. 94,000 compounds, 0.3% hits;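 active = activation above 40%, about the mean plus 3 SD, also judged a hit on visual image review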;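 also: percent activation is computed from the nuclear over cytoplasmic p65 intensity ratio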
# Measles CPE: protection of cells from measles virus; Measles virus-infected cells, CPE protection, absorbance; protection (pct of control), % at 4 µM; 140,000 compounds, 1.5% hits; AID 841; in the data active = protection mostly above about 24%, no sharp cut-off; inactive = mostly below about 26%
# Rev-RRE block: disrupts HIV-1 Rev binding to RRE RNA; P05866; 97,000 compounds, 0.79% hits; Rev peptide-RRE RNA binding, FRET; AID 704; inhibition, % at 8 µM;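 active = inhibition above the screen-wide mean plus 3 SD, cut at about 35% in these data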;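 also: 0% = median DMSO wells and 100% = median Neomycin B control wells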
# Target sequence (P05866 whole entry, looked up): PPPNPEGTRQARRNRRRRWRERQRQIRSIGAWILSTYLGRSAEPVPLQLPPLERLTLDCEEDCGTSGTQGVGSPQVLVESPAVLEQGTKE
#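 Assay system: Rev peptide and RRE RNA, both fluorescently labelled; times: 5 min preincubation and 15 min binding, 25 °C; detection: FRET, ex 480 nm, em 540 and 671 nm; read-out basis: % inhibition from 671/540 nm acceptor-to-donor ratio, scaled between controls; benchmarks: DMSO low control, neomycin B high control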
# HUVEC tox IL1B: toxic to HUVEC cells under IL-1B stimulation; HUVEC cell count loss, Hoechst imaging, IL-1B stimulated; cell count reduction, % at 2 µM; 94,000 compounds, 0.41% hits;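 active = cell count reduction more than 3 SD above the screen-wide mean, cut at about 70% in these data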;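 also: normalized per plate to untreated control cells as the no-loss baseline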
# FAK inh conf: confirmation of human focal adhesion kinase (FAK) inhibitors | shares compounds with FAK inh | FAK kinase biochemical inhibition assay | inhibition, % at 7 µM | 750 compounds, 28% hits | AID 794
# Starred values were filed as active, the others as inactive; . = no result shown; [ ] = another dose, or the depositor's remark. In the library only some 3.3% were active in any assay of this set; here they are far more common. Rule as the data show it, unless noted: active = inhibition above about 19%; inactive = the rest.
SMILES,FAK inh,IL1B NFkB inh,NFkB transloc pot,Measles CPE,Rev-RRE block,HUVEC tox IL1B,FAK inh conf
CSc1nc(N(C)NC(=O)c2ccccc2)c2ccccc2n1,5,14,-14,7,-1,6,.
COc1ccc2nc(C)cc(SCC(=O)N/N=C/c3cccc4ccccc34)c2c1,32*,-15,15,4,-4,-21,23*
CCOC(=O)CSc1nc(C(C)C)nc2ccccc12,37*,8,-8,2,7,4,24*
O=c1cc(-c2ccccc2Cl)oc2cc(O)cc(O)c12,.,.,.,5,.,.,.
Cc1ccc(CCNC(=O)C2CCC(=O)N2C(C)C)cc1 (stereo not given),.,.,.,7,.,.,.
CCOc1c(Br)cc(C2NS(=O)(=O)N=C3CCCCCN32)cc1OC (stereo not given),47*,1,-1,10,1,-8,0
CC(C)(C)c1nc(SCC(=O)Nc2ccc(N3CCOCC3)cc2)c2ccccc2n1,32*,7,-7,8,11,15,15
O=C1C(Nc2ccccc2)=C(N2CCCCC2)C(=O)c2ccccc21,23*,-2,2,11,6,4,4
CN1CCc2c(sc3ncn4nc(-c5ccccc5O)nc4c23)C1,23*,3,-3,6,27,5,28*
C/C(=N\NS(=O)(=O)c1ccccc1)c1ccc2c(c1)OCCO2,.,.,.,11,.,.,.
CC1=CC(=C2C(=O)c3ccccc3C2=O)C=C(C)N1Cc1ccco1,24*,3,-3,14,10,-33,5
Nc1nc2ccc([N+](=O)[O-])c(N)c2s1,25*,3,-3,2,4,-3,6
O=C(NCCO)c1cccc(Nc2nc(-c3ccccc3)c3cc(Cl)ccc3n2)c1,33*,-11,11,4,-1,-16,1
O=C1Nc2ccc(NS(=O)(=O)c3cccs3)c3cccc1c23,42*,-17,17,44*,1,-17,19*
CN(C)c1ccc(/C=C(/NC(=O)c2ccccc2)C(=O)N/N=C/c2ccc([N+](=O)[O-])c(O)c2)cc1,20*,3,-3,0,5,8,5
CSc1nc(NCc2ccco2)c2c3c(sc2n1)CN(C)CC3,9,-19,19,12,10,-30,.
COc1ccc(/C=C/C(=O)c2ccc3c4c(cccc24)CC3)cc1OC,.,.,.,11,.,.,.
Cc1cc(/C=C2/SC(=O)N(CC(=O)N3CCOCC3)C2=O)c(C)n1-c1ccccc1F,.,.,.,22,.,.,.
CCCCC(=O)Nc1sc2c(c1C(N)=O)CCC2,20*,7,-7,10,3,-6,12
O=C(NNC(=O)c1cc([N+](=O)[O-])ccc1Cl)c1cccs1,.,.,.,22,.,.,.
Nc1ncnc2nc(SCc3ccccc3)[nH]c12,38*,-34,34,9,8,4,13
CCC(=O)Nc1ccc(S(=O)(=O)Nc2cc(C)on2)cc1,34*,5,-5,3,12,7,0
COc1ccc2[nH]c(=O)c(-c3noc(-c4ccccc4)n3)cc2c1,59*,4,-4,6,14,-24,36*
C=CCn1c(COc2cccc(C)c2)nnc1SCn1nnc2ccccc2c1=O,.,.,.,6,.,.,.
CS(=O)(=O)N(Cc1ccc(Cl)cc1)c1ccc(C(=O)N/N=C/c2cc3ccccc3nc2Cl)cc1,.,.,.,16,.,.,.
SMILES,FAK inh,IL1B NFkB inh,NFkB transloc pot,Measles CPE,Rev-RRE block,HUVEC tox IL1B,FAK inh conf
Cc1ccc(NC(=S)Nc2ccc(OC(F)F)c(Cl)c2)cc1Cl,.,.,.,7,.,.,.
COC(=O)c1ccc(NC(=O)CSC2=NC(=O)C(c3ccccc3)C(=O)N2)cc1 (stereo not given),.,.,.,5,.,.,.
COc1ccc(C(=O)SC2=NCCS2)cc1,-1,-3,3,9,5,20,.
Cc1ccccc1NC1=C/C(=N\S(=O)(=O)c2cccs2)c2ccccc2C1=O,42*,-15,15,4,4,-24,32*
Cc1nccn1CC(=O)N/N=C/c1cccc(O)c1,.,.,.,24,.,.,.
COc1ccc(CN(C(=S)Nc2ccccc2)C2CC(=O)N(c3ccc(Cl)cc3)C2=O)cc1 (stereo not given),87*,-12,12,3,5,-36,1
CC(C)(C)c1cnnn1-c1ccc(/C=N/Nc2ccc([N+](=O)[O-])cc2)cc1,.,.,.,5,.,.,.
CCCOc1ccc(N)cc1N,22*,-5,5,10,101*[fluorescence artefact?],42,0
CCOC(=O)c1ccc2[nH]c3c(c2c1)CCCC3C(=O)OCC (stereo not given),-2,-6,6,7,6,-17,.

# Screens from PubChem.
